Experiment [1] is described as follows: Inhibition of PDE4. In short, it runs like this:
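PDE4 from bovine aorta media layer; [³H]-cAMP hydrolysis, two-step assay, with 1 mM EGTA and cGMP 50 added to suppress PDE3, 50 mM Tris-HCl pH 7.5, 2 mM magnesium acetate, 1 mg/mL BSA, 1% DMSO. IC50 by regression over concentration-response data, mean of three runs.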

Experiment [2] is described as follows: Inhibition of PDE1 at 10 uM in absence of calmodulin.
Experiment [3] concerns the target T1, cGMP-dependent 3',5'-cyclic phosphodiesterase (Bos taurus) (UniProt P14099).
T1 sequence (whole entry): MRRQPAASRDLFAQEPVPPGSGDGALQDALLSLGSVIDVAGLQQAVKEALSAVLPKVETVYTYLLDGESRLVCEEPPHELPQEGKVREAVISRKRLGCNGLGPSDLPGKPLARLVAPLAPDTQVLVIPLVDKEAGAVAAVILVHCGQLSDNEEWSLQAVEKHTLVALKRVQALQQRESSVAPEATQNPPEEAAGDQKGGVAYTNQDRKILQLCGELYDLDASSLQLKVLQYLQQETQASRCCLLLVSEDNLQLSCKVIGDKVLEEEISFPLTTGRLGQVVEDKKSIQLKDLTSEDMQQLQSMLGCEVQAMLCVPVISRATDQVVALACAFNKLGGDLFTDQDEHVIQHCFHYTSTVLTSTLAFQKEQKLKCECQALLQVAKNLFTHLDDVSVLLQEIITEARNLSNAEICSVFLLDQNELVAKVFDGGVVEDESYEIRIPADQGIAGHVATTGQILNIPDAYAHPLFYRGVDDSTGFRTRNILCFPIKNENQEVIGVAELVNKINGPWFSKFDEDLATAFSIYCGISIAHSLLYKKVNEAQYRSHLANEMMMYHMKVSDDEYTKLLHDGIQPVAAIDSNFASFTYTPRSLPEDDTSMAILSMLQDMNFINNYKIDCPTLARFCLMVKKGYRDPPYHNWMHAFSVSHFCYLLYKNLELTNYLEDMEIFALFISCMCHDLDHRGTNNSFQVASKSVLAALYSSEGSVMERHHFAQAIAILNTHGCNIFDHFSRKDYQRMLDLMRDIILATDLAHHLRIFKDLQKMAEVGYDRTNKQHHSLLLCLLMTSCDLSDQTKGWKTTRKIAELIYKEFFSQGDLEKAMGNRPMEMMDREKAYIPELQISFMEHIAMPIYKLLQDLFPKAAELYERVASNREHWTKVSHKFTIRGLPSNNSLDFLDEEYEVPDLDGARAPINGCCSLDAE
The experiment in a line: Inhibition of bovine aorta PDE2 at 10 uM in absence of cGMP.

Experiment [4] in a line: Inhibition of PDE3 at 10 uM. The essentials:
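Bovine aortic media PDE3, two-step assay with [³H]-cAMP plus 1 mM EGTA in Tris-HCl 50 mM pH 7.5, 2 mM Mg acetate, BSA 1 mg/mL; rolipram 50 present to block PDE4 contamination. DMSO 1% final.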

A short description of experiment [5]: Inhibition of PDE5 at 10 uM. The essentials:
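Bovine aortic media PDE5 measured as [³H]-cGMP hydrolysis in two-step assay with 1 mM EGTA, 50 mM Tris-HCl pH 7.5, 2 mM magnesium acetate, 1 mg/mL BSA; inhibitor in DMSO, 1% final.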

Experiment [6] in a line: Inhibition of PDE1 in presence of calmodulin. The essentials: (§1)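 PDE1 purified from bovine aorta media layer; two-step radioassay with [³H]-cGMP substrate in 50 mM Tris-HCl pH 7.5, 2 mM magnesium acetate, 1 mg/mL BSA. Calmodulin-activated state: 18 nM calmodulin plus 10 mM CaCl₂. Inhibitors from DMSO, 1% final. IC50 by regression from concentration-response curves, mean of three determinations.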

The target of experiment [7] is T2, cGMP-dependent 3',5'-cyclic phosphodiesterase (Bos taurus, UniProt P14099).
T2 sequence (P14099 whole entry): T1 sequence (whole entry)
As to the kind of experiment: Inhibition of bovine aorta PDE2 in presence of cGMP. The essentials: (§2)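 PDE2 isolated from cultured bovine aortic endothelial cells; two-step assay using [³H]-cAMP plus 1 mM EGTA in 50 mM Tris-HCl pH 7.5, 2 mM magnesium acetate, 1 mg/mL BSA; activated state with 5 cGMP. DMSO 1% final; IC50 by regression from concentration-response curves, three determinations.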

Experiment [8] can be described thus: Inhibition of PDE1 at 10 uM in presence of calmodulin. In short, it runs like this: as §1
Experiment [9] has as its target T1, cGMP-dependent 3',5'-cyclic phosphodiesterase (Bos taurus). The experiment in a line: Inhibition of bovine aorta PDE2 at 10 uM in presence of cGMP. In short, it runs like this: as §2
In a further experiment the test system is PBMC. The experiment in a line: Antiinflammatory activity in human PBMC assessed as inhibition of LPS-stimulated TNFalpha release after 24 hrs by trypan blue exclusion test. Format: functional, cell-based. To be noted: in the assay text read “ELISA” for “trypan blue exclusion test”. In short, it runs like this:
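Human PBMCs from density-gradient interface, washed in HBSS-CMF, 2 × 10⁶ cells/mL, exposed to drug 10^-8 to 10^-5 M with or without Salmonella abortus equi LPS, 24 h, 37 °C, 5% CO₂. Supernatants stored at -80 °C, then TNFα measured by two-site ELISA (OD 450 nm, o-phenylenediamine), interpolated on standard curve by four-parameter logistics; viability by Trypan blue exclusion.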

For 28 molecules, IC50, inhibition and Activity results are on record in ChEMBL document CHEMBL1149808, “Cyclic nucleotide phosphodiesterase type 4 inhibitors: evaluation of pyrazolo[1,5-a]-1,3,5-triazine ring system as an adenine bioisostere” (Eur J Med Chem, 2008).

A word on the IC50: it is the concentration that gives 50% inhibition. Molecule `CCCC#Cc1cnn2c(NC)nc(C)nc12` displayed an IC50 in [1] of 410 nM.

With `CNc1nc(C)nc2c(-c3cccs3)cnn12`, in [1], the IC50 came out at 2400 nM.

`CCCc1nc(NC)c2ncn(Cc3ccccc3)c2n1` had an IC50 in experiment [1] of 88 nM.

In the case of `CNc1nc(C)nc2c(-c3cc4ccccc4o3)cnn12`, in experiment [1], the IC50 was found to be 6200 nM.

Broadly, the inhibition is the share of the control response that was lost under treatment. With `CNc1nc(C)nc2c(Cc3ccccc3)cnn12`, the IC50 in experiment [1] came out at 98 nM; in experiment [6] it was 14000 nM; in experiment [7] it was 56000 nM. Also, the inhibition in experiment [2] was found to be 37%; in [3], 19%; in experiment [4], 8.6%; in [5] it was 33%.

Regarding `CC#Cc1cnn2c(NC)nc(C)nc12`, in [1], the IC50 was 6400 nM.

For the molecule `CNc1nc(C)nc2c(Cc3ccc4ccccc4c3)cnn12`, 270 nM corresponded to half-maximal inhibition in [1] (IC50).

As to `CNc1nc(C)nc2c(-c3ccco3)cnn12`, half-maximal inhibition in experiment [1] (IC50) required 3100 nM.

With `CCC(O)c1cnn2c(NC)nc(C)nc12` (stereo not given), half-maximal inhibition in experiment [1] (IC50) required 4800 nM.

For `CCCc1nc(NC)n2ncc(Cc3ccccc3OC)c2n1`, 13 nM corresponded to half-maximal inhibition in experiment [1] (IC50). The inhibition was found to be 27% in experiment [2]; 35% in [8]; 19% in experiment [3]; 31% in [9]; 16% in [4]; 38% in [5]. For the same molecule, in the experiment on PBMC, the Activity entry was “Dose-dependent effect”.

For the molecule `CNc1nc(C(F)(F)F)nc2c(Cc3ccccc3OC)cnn12`, half-maximal inhibition in [1] (IC50) required 11 nM. Further, the inhibition in experiment [2] amounted to 20%; in experiment [3], 16%; in experiment [4], 24%; in experiment [5], 74%. Besides, the Activity result with PBMC was “Dose-dependent effect”.

`CNc1nc(C)nc2c(Cc3ccoc3)cnn12` returned an IC50 in experiment [1] of 78 nM.

As for `CNc1nc(C)nc2c(Cc3ccco3)cnn12`, it took 100 nM to reach half-maximal inhibition in experiment [1] (IC50).

In the case of `CNc1nc(C)nc2c(-c3ccccc3Cl)cnn12`, the IC50 in experiment [1] stood at 2900 nM.

On to `CCCc1nc(NC)c2ncn(Cc3ccccc3OC)c2n1`, for which, in [1], half-maximal inhibition (IC50) was put at 7 nM.

In experiment [1], `CNc1nc(C)nc2c(-c3cccc(C(C)=O)c3)cnn12` returned a half-inhibitory concentration (IC50) of 540 nM.

In [1], `CNc1nc(C(F)(F)F)nc2c1ncn2Cc1ccccc1OC` had an IC50 of 1.4 nM.

As to `CCCc1nc(NC)n2ncc(Cc3ccccc3)c2n1`, 48 nM corresponded to half-maximal inhibition in experiment [1] (IC50). The inhibition came to 24% in [2]; 25% in experiment [8]; 20% in experiment [3]; 20% in [9]; 10% in experiment [4]; 16% in experiment [5].

In experiment [1], `CNc1nc(C)nc2c(-c3cccc([N+](=O)[O-])c3)cnn12` displayed an IC50 of 1200 nM.

`CNc1nc(C)nc2c(Cc3cccs3)cnn12` came in with an IC50 in experiment [1] of 70 nM.

Take `CNc1nc(C)nc2c(-c3ccccc3)cnn12`: the IC50 in experiment [1] was 270 nM. The inhibition in [2] was determined as 21%; in experiment [8], 20%; in experiment [3], 3.6%; in [9] it was 11%; in [4] it was 2.7%; in experiment [5], 11%.

Turning to `CNc1nc(C)nc2c(-c3cc4ccccc4s3)cnn12`, the IC50 in experiment [1] amounted to 3500 nM.

Regarding `CNc1nc(C)nc2c(-c3cccc(C(F)(F)F)c3)cnn12`, the midpoint of inhibition in experiment [1], the IC50, lay at 130 nM.

`CNc1nc(C)nc2c1ncn2Cc1ccccc1` returned an IC50 in experiment [1] of 280 nM.

In turn, `CNc1nc(C)nc2c(C(=O)c3ccccc3)cnn12` yielded an IC50 in experiment [1] of 120 nM. Moreover, the inhibition in experiment [2] was 16%; in experiment [8], 29%; in experiment [3], 15%; in [9] it was 17%; in experiment [4], 11%; in [5], 8%.

As to `CNc1nc(C(F)(F)F)nc2c(Cc3ccccc3)cnn12`, in [1], the IC50 came out at 77 nM. The Activity result in the experiment on PBMC is “Dose-dependent effect”.

For the molecule `CNc1nc(C)nc2c1ncn2Cc1ccccc1OC`, it took 61 nM to reach half-maximal inhibition in experiment [1] (IC50).

`CNc1nc(C)nc2c(-c3cccc4ccccc34)cnn12`: the IC50 in experiment [1] worked out at 210 nM.
